A short description of data set [1]: Binding affinity to N-terminal thrombin-recognition site-fused His6-tagged human apolipoprotein E4 N-terminal domain without leader sequence (1 to 164 residues) expressed in Escherichia coli BL21-(DE3)-T1R cells by 13C-HSQC NMR spectroscopy.
For data set [2], the species on record is Homo sapiens. Description: Binding affinity to N-terminal thrombin-recognition site-fused His6-tagged human apolipoprotein E4 N-terminal domain without leader sequence (1 to 164 residues) expressed in Escherichia coli BL21-(DE3)-T1R cells assessed as breakdown of DMPG liposomes at 500 uM after 30 mins by dynamic light scattering analysis. An outline of the steps:
(§1)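 DMPG liposome breakdown assay: large DMPG liposomes incubated with apoE protein (N-terminal domain, or full-length wild-type from mammalian cells). Breakdown into smaller discoidal complexes is read as a fall in light-scattering intensity. Liposomes alone serve as control. Compound is tested as a dose series covering 15.6 to 500 μM.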

Data set [3] in a line: Binding affinity to full-length human recombinant C-terminal FLAG/His-tagged apolipoprotein E3 expressed in HEK293-6E cells by surface plasmon resonance assay.
The species named for data set [4] is Homo sapiens. Description: Binding affinity to human recombinant full-length N-terminal thrombin-recognition site-fused His6-tagged apolipoprotein E4 (1 to 299 residue) F257A/W246R/V269A/L279Q/V287E mutant expressed in Escherichia coli BL21-(DE3)-T1R cells assessed as change in melting temperature at 5 mM incubated for 15 mins by SYPRO orange dye-based thermal shift assay. An outline of the steps:
(§2)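 Thermal shift assay: compound added at 5 mM to full-length mutant apoE protein (apoE4 or apoE3). Stabilization is reported as the shift in melting temperature, in degrees.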

The nature of data set [5]: Binding affinity to N-terminal thrombin-recognition site-fused His6-tagged human apolipoprotein E4 N-terminal domain without leader sequence (1 to 164 residues) expressed in Escherichia coli BL21-(DE3)-T1R cells by surface plasmon resonance analysis.
Data set [6] is described as follows: Binding affinity to full-length human recombinant C-terminal FLAG/His-tagged apolipoprotein E4 expressed in HEK293-6E cells by surface plasmon resonance assay.
Data set [7] can be described thus: Solubility of the compound in PBS by NMR method. Type of data set: physicochemical.
Data set [8] is filed under the species Homo sapiens. Description: Binding affinity to human recombinant full-length N-terminal thrombin-recognition site-fused His6-tagged apolipoprotein E3 (1 to 299 residue) F257A/W246R/V269A/L279Q/V287E mutant expressed in Escherichia coli BL21-(DE3)-T1R cells assessed as change in melting temperature at 5 mM incubated for 15 mins by SYPRO orange dye-based thermal shift assay. An outline of the steps: as §2

Data set [9] is filed under the species Homo sapiens. Briefly: Binding affinity to full-length human recombinant C-terminal FLAG/His-tagged apolipoprotein E4 expressed in HEK293-6E cells assessed as breakdown of DMPG liposomes at 500 uM after 30 mins by dynamic light scattering analysis. In kind it is cell-based. A digest of the protocol: as §1
For data set [10], the system named is Astrocyte. Briefly: Antineuroinflammatory activity in human induced pluripotent stem cell-derived astrocytes harboring apolipoprotein E4/4 assessed reduction in TNFalpha/IL-1beta/IFNgamma-stimulated IL-8 secretion preincubated for 1 hr followed by TNFalpha/IL-1beta/IFNgamma stimulation and measured after 24 hrs. Type of data set: functional, cell-based.
In data set [11] the test system is Astrocyte. Briefly: Cytotoxicity against human induced pluripotent stem cell-derived astrocytes harboring apolipoprotein E4/4 assessed as effect on cell viability at 12.5 uM to 100 uM preincubated for 1 hr followed by TNFalpha/IL-1beta/IFNgamma stimulation and measured after 24 hrs by CellTiter-Glo luminescent cell viability assay. In kind it is cell-based.
For data set [12], the system named is Astrocyte. Description: Antineuroinflammatory activity in human induced pluripotent stem cell-derived astrocytes harboring apolipoprotein E4/4 assessed reduction in TNFalpha/IL-1beta/IFNgamma-stimulated IL-6 secretion preincubated for 1 hr followed by TNFalpha/IL-1beta/IFNgamma stimulation and measured after 24 hrs. Type of data set: functional, cell-based.

Data set [13] is filed under the species Homo sapiens. Description: Binding affinity to human recombinant full-length N-terminal thrombin-recognition site-fused His6-tagged apolipoprotein E4 (1 to 299 residue) F257A/W246R/V269A/L279Q/V287E mutant expressed in Escherichia coli BL21-(DE3)-T1R cells assessed as change in melting temperature at 1 mM incubated for 15 mins by SYPRO orange dye-based thermal shift assay.

Activity calls are given as the source filed them. The calls are words filed in the database; no cut-off is given here. Bounds are passed on as bounds.

`N=C(N)C1(c2cc(Cl)cc(-c3ccc(CO)c(Cl)c3)c2)CCC1`: the affinity in data set [1], expressed as Kd, was 8 µM.

In turn, `CCNS(=O)(=O)c1ccc(-c2cc(Cl)cc(C3(C(=N)N)CCC3)c2)cc1` registered a dissociation constant (Kd) in data set [1] of 20 µM.

In data set [1], `CC(C)(O)c1ccc(-c2cc(Cl)cc(C3(C(=N)N)CCC3)c2)cc1` displayed a Kd of 30 µM.

As to `N=C(N)C1(c2cccc(Cl)c2)CCC1`, the outcome in the data set filed under Homo sapiens [2] and in the data set filed under Homo sapiens [9] was Active. Further, the dissociation constant Kd stood at 900 µM in data set [1], 890 µM in data set [3], 205 µM in data set [5] and 233 µM in data set [6]. Also, the ΔTm came to 4 °C in the data set filed under Homo sapiens [4] and 0.5 °C in the data set filed under Homo sapiens [8]. Also, the solubility in [7] was no less than 500 µM.

In turn, `N=C(N)C1(c2cc(Cl)cc(-c3ccc(CN)cc3)c2)CCC1` displayed a Kd in data set [1] of less than 5 µM.

As for `CN(C)CCNC(=O)c1ccc(-c2cc(Cl)cc(C3(C(=N)N)CCC3)c2)cc1`, the Activity entry is “Dose-dependent effect” with Astrocyte [10], “Non-Toxic” in the data set with Astrocyte [11] and “Dose-dependent effect” with Astrocyte [12]. This compound had a Kd in [1] of less than 5 µM. Moreover, the shift in melting temperature (ΔTm) in the data set filed under Homo sapiens [13] turned out to be 4 °C.

In [1], `N=C(N)C1(c2cc(Cl)cc(-c3ccccc3)c2)CCC1` displayed a Kd of 230 µM.

With `CC(=O)NCc1ccc(-c2cc(Cl)cc(C3(C(=N)N)CCC3)c2)cc1`, in data set [1], binding was characterised by a dissociation constant (Kd) of 20 µM.
